Assay results published in ChEMBL document CHEMBL3232958, “Antiproliferative and uncoupling effects of delocalized, lipophilic, cationic gallic acid derivatives on cancer cell lines. Validation in vivo in singenic mice” (J Med Chem, 2014).
Calls of active or inactive are those of the source. No cut-off for these calls is given here.

Assays:
[1] = test system: TA3-MTX-R; assay: Induction of mitochondrial swelling in mouse TA3-MTX-R cell mitochondria at 0.15 mM by UV/vis spectrophotometer analysis in presence of N-acetylcysteine; format: functional
[2] = test system: TA3/Ha; assay: Antitumor activity against mouse TA3/Ha cells allografted in CAF1-Jax mouse syngenic model assessed as increase of host survival at 10 mg/kg, ip administered every 48 hrs of 30 days; format: functional, organism-based; design: dose 10 mg/kg
[3] = test system: TA3/Ha; assay: Antitumor activity against mouse TA3/Ha cells allografted in CAF1-Jax mouse syngenic model assessed as inhibition of tumor growth at 10 mg/kg, ip administered every 48 hrs of 30 days; format: functional, organism-based; design: dose 10 mg/kg
Procedure, shortened: (§1)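 Adult male CAF1-Jax mice; 1.0 × 10^6 TA3/Ha cells in 0.1 mL 0.9% NaCl injected subcutaneously into the back. 10 mg/kg given ip every 48 h for 30 days to groups of six mice; controls received vehicle. Tumor diameters measured three times weekly; volume = (max diameter)(min diameter)²/2. Two independent experiments.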

[4] = test system: Mus musculus; assay: Toxicity in mouse TA3/Ha cells allografted CAF1-Jax mouse syngenic model at 10 mg/kg, ip administered every 48 hrs of 30 days; format: organism-based; design: dose 10 mg/kg, route intraperitoneal; details: in vivo; procedure, shortened: as §1
[5] = test system: TA3/Ha; assay: Induction of NAD(P)H oxidation in mouse TA3/Ha cells assessed as reduction of NAD(P)H/NAD(P)+ ratio at 2.5 mg of protein/mL by spectrofluorometer analysis; format: functional, cell-based
Procedure, shortened: (§2)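 NAD(P)H autofluorescence (ex 340, em 420 nm) at 25 °C with stirring. Medium: PBS pH 7.4, 2.5 mM glutamine, TA3 cells at 2.5 mg protein/mL. Rotenone (12 μM), FCCP (6 μM) or test cation added during the time course.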

[6] = Cytotoxicity against mouse TA3/Ha cells after 48 hrs by neutral red assay; format: functional, cell-based
Procedure, shortened: (§3)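 Neutral red uptake after 48 h exposure at 37 °C, 5% CO2. Seeding: 1 × 10^5 cells/mL for TA3, TA3-MTX-R and CCRF-CEM; 4 × 10^4 cells/mL for MM3MG. Dye at 100 μg/mL for 2 h, then ethanol/acetic acid extraction and absorbance at 540 nm. IC50 from variable-slope sigmoidal dose–response fit; at least three independent experiments in triplicate, mean ± SEM.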

[7] = Cytotoxicity against mouse multidrug-resistant TA3-MTX-R cells after 48 hrs by neutral red assay; format: functional, cell-based; procedure, shortened: as §3
[8] = test system: CCRF-CEM; assay: Cytotoxicity against human CCRF-CEM cells after 48 hrs by neutral red assay; format: functional, cell-based; procedure, shortened: as §3
[9] = Cytotoxicity against mouse MM3MG cells after 48 hrs by neutral red assay; format: cell-based; procedure, shortened: as §3
[10] = Ratio of IC50 for mouse MM3MG cells to IC50 for mouse TA3/Ha cells
Procedure, shortened: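 Ratio of 48 h neutral red IC50 values. MM3MG seeded at 4 × 10^4 cells/mL, TA3 at 1 × 10^5 cells/mL. Each IC50 from a variable-slope sigmoidal fit of at least three independent experiments.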

[11] = Uncoupling respiration effect in mouse TA3/Ha cells after 2 mins by polarographic analysis in presence of FCCP; format: functional
Procedure, shortened: (§4)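 Polarographic respiration of digitonin-permeabilized cells (0.013 μg/mg protein; 2.5 mg protein/mL) in PBS pH 7.4 with 10 mM succinate and 1 μg/mL oligomycin. Cations added in 3 μL DMSO. Atractyloside 5 nmol/mg protein was added before succinate. FCCP added at the end: 0.15 μM for TA3, 0.25 μM for TA3-MTX-R. Slope and K0.5 taken from log–log linear regression; at least three experiments.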

[12] = Uncoupling respiration effect in mouse TA3-MTX-R cells after 2 mins by polarographic analysis in presence of FCCP; format: functional; procedure, shortened: as §4
[13] = Uncoupling respiration effect in mouse TA3/Ha cells after 2 mins by polarographic analysis in presence of atractyloside; format: functional; procedure, shortened: as §4
[14] = Uncoupling respiration effect in mouse TA3-MTX-R cells after 2 mins by polarographic analysis in presence of atractyloside; format: functional; procedure, shortened: as §4
[15] = test system: TA3/Ha; assay: Reduction of ATP level in mouse TA3/Ha cells at 1 to 20 uM after 2 hrs by CellTiter-Glo luminescent assay; format: functional, cell-based
Procedure, shortened: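 CellTiter-Glo luminescence on 2 × 10^5 cells/mL incubated with cation for 2 h. Aliquot held 10 min at room temperature in the dark before reading; at least three experiments.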

[16] = Toxicity in mouse TA3/Ha cells assessed as cell membrane integrity after 24 hrs using propidium iodide by flow cytometry; format: cell-based; details: 2 to 4 h, in the assay text read “after 2 to 4 hrs” for “after 24 hrs”
Procedure, shortened: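 Membrane integrity by PI uptake on flow cytometry. Cells were seeded, grown for 24 h at 37 °C, 5% CO2, then given fresh medium with cation for 2 and 4 h before PI was added. Mean ± SEM of at least three experiments.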

[17] = test system: TA3/Ha; assay: Induction of NAD(P)H oxidation in mouse TA3/Ha cells assessed as reduction of NAD(P)H/NAD(P)+ ratio by spectrofluorometer analysis; format: functional, cell-based; procedure, shortened: as §2
[18] = test system: TA3/Ha; assay: Decrease of mitochondrial transmembrane potential in mouse TA3/Ha cell mitochondria at 0.5 uM after 5 mins by safranin staining; format: functional
Procedure, shortened: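 Safranin (20 μM) absorbance change at 511–533 nm in isolated mitochondria (1.0 mg/mL) in sucrose/KCl/Hepes pH 7.4 buffer with EGTA and phosphate. Baseline 5 min, then 2 mM glutamate + 2 mM malate for 5 min, then cation added. Mean ± SD of at least three experiments.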

[19] = test system: TA3/Ha; assay: Decrease of mitochondrial transmembrane potential in mouse TA3/Ha cell mitochondria at 0.5 uM after 5 mins by JC-1 staining; format: functional
[20] = test system: TA3/Ha; assay: Induction of mitochondrial swelling in mouse TA3/Ha cell mitochondria at 0.05 to 0.20 mM by UV/vis spectrophotometer analysis; format: functional
[21] = test system: TA3/Ha; assay: Induction of mitochondrial swelling in mouse TA3/Ha cell mitochondria at 0.15 mM by UV/vis spectrophotometer analysis in presence of cyclosporine-A; format: functional
Procedure, shortened: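 Same swelling set-up with TA3/Ha mitochondria (0.5 mg/mL, KCl/Tris pH 7.4, glutamate/malate) at 0.15 mM cation, with increasing cyclosporine concentrations.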

[22] = test system: TA3/Ha; assay: Induction of mitochondrial swelling in mouse TA3/Ha cell mitochondria at 0.15 mM by UV/vis spectrophotometer analysis in presence of N-ethylmaleimide; format: functional
Procedure, shortened: (§5)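 Same swelling set-up with TA3/Ha mitochondria at 0.15 mM cation, in the presence of NEM, DTT or NAC. Mean ± SEM of at least three experiments, ANOVA with Bonferroni test.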

[23] = test system: TA3/Ha; assay: Induction of mitochondrial swelling in mouse TA3/Ha cell mitochondria at 0.15 mM by UV/vis spectrophotometer analysis in presence of dithiothreitol; format: functional; procedure, shortened: as §5
[24] = test system: TA3/Ha (Mus musculus); assay: Induction of mitochondrial swelling in mouse TA3/Ha cell mitochondria at 0.15 mM by UV/vis spectrophotometer analysis in presence of cyclosporine-A
[25] = test system: TA3/Ha (Mus musculus); assay: Induction of mitochondrial swelling in mouse TA3/Ha cell mitochondria at 0.15 mM by UV/vis spectrophotometer analysis in presence of N-ethylmaleimide

O=C(OCCCCCCCCCC[P+](c1ccccc1)(c1ccccc1)c1ccccc1)c1cc(O)c(O)c(O)c1.[Br-]
Activity [1]: Active | Activity [2]: Active | TGI [3]: Active | Activity [4]: Non-toxic | Activity [5]: Active | IC50 [6]: 0.4 µM | IC50 [7]: 0.38 µM | IC50 [8]: 1.65 µM | IC50 [9]: 7.1 µM | Ratio IC50 [10]: 17 | K0.5 [11]: 1.21 µM | K0.5 [12]: 1.8 ×10⁻⁵ M | K0.5 [13]: 4.29 ×10⁻⁵ M | K0.5 [14]: 5.24 ×10⁻⁵ M | Activity [15]: Active | Activity [16]: Non-toxic | Activity [17]: Dose-dependent effect | Activity [18]: Active | Activity [19]: Active | Activity [20]: Active | Activity [21]: Active | Activity [22]: inactive | Activity [23]: inactive | Activity [24]: Active | Activity [25]: inactive
